Values without a mark were called inactive. Records with an inconclusive call do not appear. Calls of active or inactive are those of the source.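 How the source made its calls, unless noted: active means RAM network inhibition above 8.4% in each of two replicates, 3 SD over the compound average; inconclusive means above 8.4% inhibition in only one replicate; inactive means 8.4% inhibition or less in each replicate.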
Columns and labels:
[1] = OD615 S. cerevisiae growth inhibition, permissive medium, pilot counter-assay, permissive growth control for S. cerevisiae lifespan shortening project (AID 705;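 active means growth inhibition above 25% in both replicates, a cutoff set 3 SD above the mean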); settings: OD615, 24 h, at 10 µM, stronger effect = higher value
In short: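 System: Engineered DeaD yeast | Buffer or medium: SC raffinose/galactose permissive medium | Incubation: Cells pre-grown 4 h, then 24 h compound exposure, 30 °C humidified | Measured by: Absorbance (optical density) at 615 nm | Read-out: Reduction in yeast growth (OD615)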

[2] = viability gain of MRP-1-high H69AR cells under doxorubicin, pilot screen, MRP-1 activator project, CellTiter-Glo, duplicate (AID 807;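 active means viability increase at or above a cutoff of the median across tested compounds plus 3 SD, cut at about 8.5% in these data, passing the limit was not always enough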;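 further: compound pretreatment 18-22 h then 72 h combined with doxorubicin; 0% = doxorubicin alone and 100% = vehicle without doxorubicin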); settings: H69AR viability with doxorubicin, CellTiter-Glo luminescence; at 10 µM; stronger effect = higher value
[3] = growth suppression of beta-catenin knockout HCT116, pilot screen, human colon tumor cells (AID 823;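 active means cell viability at or below a set limit in both duplicate runs, the limit being the all-compound median minus 4 SD, cut at about 23% in these data, passing the limit was not always enough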;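 further: 0% = wells killed by 20 µM Hyamine and 100% = untreated DMSO cell wells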); settings: CellTiter-Glo, 60 h, at 10 µM, stronger effect = lower value
[4] = growth suppression of PTEN-deleted HCT116, pilot screen, cell-based, HCT116 clonal line, CellTiter-Glo (AID 824;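 active means viability at or below 27.92% in each of two runs, the all-compound median minus 4 SD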;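 further: 0% = 20 µM Hyamine control and 100% = vehicle cell control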); settings: 60 h, at 10 µM, stronger effect = lower value
[5] = inhibitors of the yeast RAM network, pilot screen, dse1pr::URA3 reporter, 5-FOA selection (AID 869;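 active means inhibition over a set limit, the all-compound mean plus 3 SD, in both replicate runs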;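 further: 0% = DMSO wells with no growth and 100% = 10 µM 1-NA-PP1 with full growth; RAM network block rescues cells from 5-FOA so hits raise OD615 growth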); settings: S. cerevisiae dse1pr::URA3 5-FOA growth, OD615, 2 d; at 10 µM; stronger effect = higher value; strain carries analog-sensitive mutant Cbk1 kinase
[6] = RAM signaling pathway blockade in yeast – S. cerevisiae, Pdr1DBD-CYC8 efflux-inhibited sensitized strain, primary screen (AID 1298);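 further: 0% = DMSO untreated cells without growth and 100% = 10 µM 1-NA-PP1 full growth; higher means more yeast growth rescued from 5-FOA killing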; settings: S. cerevisiae cbk1-as DSE1-URA3 strain, 5-FOA growth OD615, 2 d; at 50 µM; stronger effect = higher value
[7] = Restrictive medium S. cerevisiae growth inhibition, OD615, pilot screen of yeast lifespan reduction project, restrictive growth control (AID 706;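 active means growth inhibition above a set limit, 3 SD over mean compound inhibition, in both replicates, cut at about 43% in these data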;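 further: modified DeaD lifespan yeast strain shifted to restrictive glucose medium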); settings: OD615, 48 h, at 10 µM, stronger effect = higher value
In short: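 Material: modified S. cerevisiae; Medium: glucose-based CSMM-D restrictive medium; Compound dosing: one concentration, 10 µM final, 0.25% DMSO; Incubation: 48 h compound exposure at 30 °C; Measured by: OD615.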

| Compound | growth inhibition [1] [%] | viability increase [2] [%] | viability [3] | viability [4] | inhibition [5] [%] | RAM network inhibition [6] [%] | growth inhibition [7] |
| --- | --- | --- | --- | --- | --- | --- | --- |
| COc1cc(C2CC(=O)N3CN(Cc4ccco4)CSC3=C2C#N)ccc1OCc1ccccc1 (stereo unspecified) | 7.01 | -5.42 | 77.8% | 83.5% | 1.65 | 2.55 | – |
| COc1ccc(Cl)cc1N1C(=O)C2CCCN2C1c1ccc(F)c(F)c1 (stereo unspecified) | -5.22 | – | 98.1% | 92.7% | 1.33 | 6.15 | -6.92% |
| Cn1cccc1Cc1nnc(SCC(=O)NC2CCCC2)n1CCc1ccccc1 | -1.71 | -0.59 | 101% | 96.8% | 1.71 | 6.53 | – |
| CN(c1ccccc1)S(=O)(=O)c1ccc(C(=O)Nc2nccs2)cc1 | -17.4 | – | 84.8% | 83.3% | 3.73 | 4.85 | -19.6% |
| Oc1c(C(c2cccs2)N2CCN(c3cccc(Cl)c3)CC2)sc2ncnn12 (stereo unspecified) | -8.2 | – | 88.1% | 90.5% | 1.94 | 3.42 | 5.16% |
| CCOc1ccc2nc3ccc4[nH]onc4c3c2c1 | 0.485 | – | 74.8% | 66.5% | 2.8 | 6.1 | 1.57% |
| O=C1C=C(O)CC(c2ccc(Cl)cc2)C1 (stereo unspecified) | -2.77 | – | – | 103% | -0.37 | 8.23 | 0.79% |
| O=C(O)c1cccc(N2C(=O)C3CC=C(Cl)CC3C2=O)c1 (stereo unspecified) | -4.4 | – | 95.6% | 92.4% | 1.16 | 3.38 | -10.2% |
| Cc1noc(/C=C/N(C)C)c1S(=O)(=O)N1CCCC(C(=O)NCc2ccco2)C1 (stereo unspecified) | 4.93 | – | 97.6% | 92.1% | 0.86 | 4.7 | -2.94% |
| Cc1noc(/C=C/N(C)C)c1S(=O)(=O)N1CCCC(C(=O)NC2CCCCC2C)C1 (stereo unspecified) | -2.76 | – | 87.1% | 83.2% | 1.89 | 7.7 | -6.36% |
| c1cncc(-c2nnc(SCc3cccc4ccccc34)o2)c1 | -6.93 | -0.01 | 103% | 91% | 1.16 | 0.49 | – |
| O=C1Cc2ccccc2C(=O)N1CCc1ccccc1 | 12.3 | – | 97.2% | 92.8% | 1.75 | 2.61 | 66% (active) |
| COc1ccc(-n2c(Cc3cc(=O)[nH]c(=O)[nH]3)nnc2SCC(=O)N2CCC(C)CC2)cc1 | -11.5 | – | 98.2% | 96.9% | 2.92 | 0.47 | 4.4% |
| COc1ccccc1C1CC(c2ccc(Cl)cc2Cl)Nc2nc(N)nn21 (stereo unspecified) | -5.97 | – | 86.1% | 85% | 1.62 | 7.09 | 25.2% |
| S=C(Nc1ccccn1)c1ccccn1 | 7.06 | -8.21 | 2.08% (active) | 0.72% (active) | 1.43 | 3.64 | – |
| CCOc1ccccc1N1CSC2=C(C#N)C(c3c(OC)ccc4ccccc34)CC(=O)N2C1 (stereo unspecified) | 4.14 | -6.32 | 67.3% | 65.5% | 3.73 | 3.99 | – |
| CCN(CC)C1CC(=O)N(c2cccc(C)c2)C1=O (stereo unspecified) | 20 | -1.11 | 105% | 101% | 2.06 | -0.69 | – |
| Cc1cccc(C2CC(c3ccccc3)Nc3ncnn32)c1 (stereo unspecified) | 3.16 | – | 91.9% | 93.8% | 1.7 | 0.37 | 13.8% |
| O=C(Nc1nc2c(s1)CCCC2)c1ccc2ncsc2c1 | 14.5 | -2.76 | 68.4% | 76.7% | -0.135 | 0.27 | – |

| Compound | growth inhibition [1] [%] | viability increase [2] [%] | viability [3] | viability [4] | inhibition [5] [%] | RAM network inhibition [6] [%] | growth inhibition [7] |
| --- | --- | --- | --- | --- | --- | --- | --- |
| CN(C)S(=O)(=O)c1ccc(S(=O)(=O)N2CCN(CCC#N)CC2)cc1 | -0.96 | – | 102% | 101% | 0.005 | -1.81 | 2.05% |
| CCOC(=O)c1c(N)sc2c(OC)c(Br)ccc12 | 21.3 | 0.76 | 99.8% | 102% | -2.46 | 5.62 | – |
| Brc1ccc(CSc2ncn[nH]2)cc1 | -0.435 | – | 95.3% | 95.3% | 0.94 | 0.27 | 12.1% |
| O=C(Cn1c(=O)oc2cc(S(=O)(=O)N3CCCC3)ccc21)NCc1ccccn1 | 8.21 | – | 107% | 104% | 1.01 | -0.87 | 0.96% |
| CCc1nnc(NC(=O)c2ccc(S(=O)(=O)N(CC)CC)cc2)s1 | -7.41 | – | 104% | 90.9% | 1.52 | -0.37 | -3.27% |
| CCCCc1ccc(-c2nc(-c3ccncc3)no2)cc1 | -16.1 | – | 65.8% | 75.9% | 3.17 | 3.23 | -3.25% |
| Cc1cccc(N2CCN(C(=O)c3cc4c(=O)n(C)c5ccccc5c4n3C)CC2)c1C | -7.02 | – | 61.1% | 65.5% | 3.12 | 1.49 | -6.91% |
| Cc1cccc(N(C)c2cc(C)nc3nc(C)nn23)c1 | -14.5 | – | 64.8% | 53.3% | 2.03 | 5.5 | -6.39% |
| CCc1ccc(NC(=O)Cn2c(=O)oc3cc(S(=O)(=O)N4CCOCC4)ccc32)cc1 | -11 | – | 99.8% | 89.2% | 1.83 | 8.19 | -13.3% |
| CCOC(=O)/C=C1\SCC(=O)N1CCOc1cccc(Br)c1 | -18.6 | – | 85.5% | 80.4% | 2.75 | 3.37 | -29.1% |
| COc1cc(Cl)c(C)cc1NC(=O)CSc1nnc(-c2cccnc2)n1Cc1ccco1 | 4.79 | -3.48 | 84.8% | 79.8% | 0.775 | 7.75 | – |
| Clc1ccccc1CSc1nnc(-c2ccccn2)n1Cc1ccco1 | -5.1 | -5.33 | 74.8% | 79% | 1.92 | 2.52 | – |
| COc1ccccc1CNC(=O)CN1CCN(Cc2ccc(Cl)cc2)C1=O | 7.3 | – | 98.3% | 92.5% | 1.5 | 0.67 | 10.3% |
| CCc1ccc(C2CC(c3ccccc3C)n3nc(N)nc3N2)cc1 (stereo unspecified) | 7.95 | – | 87.5% | 79.6% | 0.19 | 6.27 | -3.1% |
| O=c1c2ccccc2[nH]c(=S)n1Cc1cccnc1 | 6.04 | -0.83 | 103% | 92.5% | -0.605 | 1.73 | – |
| Cc1onc(-c2ccccc2)c1C(=O)Nc1nnc(N(C)Cc2ccccc2)s1 | -12.4 | – | 89.8% | 88.8% | 1.02 | 9.12 | -20.5% |
| Cc1ccc(Cl)cc1N1CCN(C(=O)c2cc3c(=O)n(C)c4ccccc4c3n2C)CC1 | -2.52 | – | 20.4% (active) | 23.5% (active) | 1.74 | 2.44 | 9.03% |
| COc1ccc(S(=O)(=O)N2CCN(c3ccc4nnc(-c5ccc(F)cc5)n4n3)CC2)cc1 | 16.1 | -6.07 | 46.4% | 38.6% | 1.78 | 1.48 | – |

Reference: PubChem BioAssay
